pIC50: −log10 of the molar value.
Tests used:
[1] = Cytotoxicity against mouse peritoneal macrophages assessed as growth inhibition after 48 hrs by MTT assay; format: cell-based, Peritoneal macrophage; conditions: read-out: LD50
Outline: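 Murine peritoneal macrophages plated at 5 × 10^4 cells/well in DMEM with 5 mM L-glutamine, 10% FBS and antibiotics, then incubated overnight at 5% CO2. Compounds added at varied concentrations in duplicate wells, 48 h further incubation. Viability read by MTT reduction as % of untreated controls. LD50 taken by non-linear regression of % viability vs log concentration.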

[2] = Inhibition of acetate buffer-initiated beta-hematin polymerization at 50 uM measured after 48 hrs relative to control
Outline: (§1)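 Hemin chloride (4 mM in DMSO) was dispensed into plates with compound in DMSO (50-5 µM), in triplicate. Water or DMSO served as controls. Reaction was started with 0.2 M acetate buffer, pH 4.4, and run at 37 °C for 48 h. The pellet was centrifuged, washed twice with DMSO, dissolved in 0.2 N NaOH, diluted 1:2 in 0.1 N NaOH and read at 405 nm as % inhibition.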

[3] = Hemolytic activity in human RBC after 45 mins by spectrophotometric method; format: ADME, cell-based, Erythrocyte; conditions: red blood cells (erythrocytes)
Outline: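 Human RBCs from 50% Alsever's solution were spun at 800g for 10 min and washed three times in saline. Compounds (5-5000 µM) were incubated with a 2% final RBC suspension at 37°C for 45 min. Released haemoglobin was read at 550 nm, with water as the 100% lysis control and saline as the negative control. Result given as the concentration lysing half the RBCs.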

[4] = Inhibition of acetate buffer-initiated beta-hematin polymerization measured after 48 hrs; outline: as §1
Plasmodium berghei [5] = assay: Antimalarial activity against Plasmodium berghei ANKA infected in Balb/c mouse assessed as parasitemia at 20 mg/kg, ip qd administered for 4 days starting from 2 hrs post infection by Giemsa staining based microscopic method (reference value: 65.2 +/- 2.58%); format: functional
Plasmodium berghei [6] = assay: Antimalarial activity against Plasmodium berghei ANKA infected in Balb/c mouse assessed as mouse survival time at 20 mg/kg, ip qd administered for 4 days starting from 2 hrs post infection (reference value: 6.8 +/- 0.7day); format: functional
Outline: (§2)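 Male Balb-C mice (18-22 g, n=6 per group) infected i.v. via caudal vein with 10^6 P. berghei-infected RBC. Treatment started 2 h post-infection, once daily i.p. for 4 days. Compounds dissolved in DMSO (0.1 M stock), diluted with 2% Saline-Tween 20. Saline-treated controls. Survival time recorded relative to saline group. Parasitemia by Giemsa-stained smears at day 4. Mean±SD.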

Plasmodium berghei [7] = assay: Antimalarial activity against Plasmodium berghei ANKA infected in Balb/c mouse assessed as parasitemia at 25 mg/kg, ip qd administered for 4 days starting from 2 hrs post infection by Giemsa staining based microscopic method (reference value: 65.2 +/- 2.58%); format: functional
Plasmodium berghei [8] = assay: Antimalarial activity against Plasmodium berghei ANKA infected in Balb/c mouse assessed as mouse survival time at 25 mg/kg, ip qd administered for 4 days starting from 2 hrs post infection (reference value: 6.8 +/- 0.7day); format: functional; outline: as §2

**Q.** What does the source list for `Clc1ccc2c(Nc3ccc(CN4CCOCC4)cc3)ccnc2c1`?
**A.** CC50 at 48 h [1]: 36.2 µM; inhibition [2]: 5.17%; HC50 at 0.75 h [3]: 0.591 mM; pIC50 [4]: < 4.30

**Q.** Which Activity (Plasmodium berghei [5]) does the source give for `CCN(CC)Cc1ccc(Nc2ccnc3cc(Cl)ccc23)cc1` here?
**A.** 3.8%

**Q.** What about the CC50 at 48 h [1] of the same molecule?
**A.** 42.4 µM

**Q.** And the inhibition [2]?
**A.** 98.2%

**Q.** And the HC50 at 0.75 h [3]?
**A.** 2.92 mM

**Q.** What about the pIC50 [4] of the same molecule?
**A.** 5.75

**Q.** And the Time (Plasmodium berghei [6])?
**A.** 24.9 days

**Q.** For `CC(C)(C)NCc1ccc(Nc2ccnc3cc(Cl)ccc23)cc1.Cl`, which Activity (Plasmodium berghei [5]) is on record?
**A.** 4%

**Q.** What about the CC50 at 48 h [1] of the same molecule?
**A.** 47.1 µM

**Q.** And the inhibition [2]?
**A.** 98.6%

**Q.** What about the HC50 at 0.75 h [3] of the same molecule?
**A.** 1.49 mM

**Q.** And the pIC50 [4]?
**A.** 5.78

**Q.** What about the Time (Plasmodium berghei [6]) of the same molecule?
**A.** 25.8 days

**Q.** Which inhibition [2] does the source give for `CCN(CC)CCCC(C)Nc1ccnc2cc(Cl)ccc12` (stereo unspecified) [CHLOROQUINE] here?
**A.** 98.6%

**Q.** And the Activity (Plasmodium berghei [7])?
**A.** 0.6%

**Q.** What about the HC50 at 0.75 h [3] of the same molecule?
**A.** > 1.5 mM

**Q.** What about the pIC50 [4] of the same molecule?
**A.** 5.83

**Q.** And the Time (Plasmodium berghei [8])?
**A.** 29.4 days

— ChEMBL document CHEMBL4145443, “Synthesis, β-hematin inhibition studies and antimalarial evaluation of new dehydroxy isoquine derivatives against Plasmodium berghei: A promising antimalarial agent” (Eur J Med Chem, 2018)
